From ChEMBL document CHEMBL5058577, “EUbOPEN Chemogenomics Library 2 (Multiplex)” (2022)

Tested on: HEK-293T
Assay: Multiplex assay against HEK293T
Format: toxicity, cell-based
Conditions: human
Method in brief: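 Values for tubulin, mitochondrial-mass and membrane-permeability phenotypes are per cents of cells with healthy nuclei. These cells were identified by CellPathfinder machine-learning gating of live cells that had been stained at seeding with Hoechst33342, BioTracker Green Microtubule Cytoskeleton Dye, MitoTracker Red and Annexin V Alexa Fluor 680 and imaged on a CQ1 microscope at 37°C and 5% CO2 after compound addition. The gating first set Hoechst high-intensity objects apart from normal cells, then split normal cells into healthy, pyknosed or fragmented nuclei, and pyknosed cells into mitotic or apoptotic.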

[1] = 12 h, 1 µM, compound concentration 1 uM, replicate 1
[2] = 12 h, 1 µM, compound concentration 1 uM, replicate 2
[3] = 12 h, 10 µM, compound concentration 10 uM, replicate 1
[4] = 12 h, 10 µM, compound concentration 10 uM, replicate 2
[5] = 24 h, 1 µM, compound concentration 1 uM, replicate 1
[6] = 24 h, 1 µM, compound concentration 1 uM, replicate 2
[7] = 24 h, 10 µM, compound concentration 10 uM, replicate 1
[8] = 24 h, 10 µM, compound concentration 10 uM, replicate 2
[9] = 48 h, 1 µM, compound concentration 1 uM, replicate 1
[10] = 48 h, 1 µM, compound concentration 1 uM, replicate 2
[11] = 48 h, 10 µM, compound concentration 10 uM, replicate 1
[12] = 48 h, 10 µM, compound concentration 10 uM, replicate 2

CN(C)C(=O)Cn1cc(-c2ccc(-c3nnc4ccccn34)cc2)cn1
Population Apoptotic (%) [1]: 31% | Population Fragmented Nuclei (%) [1]: 7% | Population Healthy Nuclei (%) [1]: 80% | Population Hoechst High Intensity Objects (%) [1]: 9% | Population Membrane Permeable-Phenotype (%) [1]: 0% | Population Mitochondria Different-Phenotype (%) [1]: 40% | Population Mitotic Cells (%) [1]: 68% | Population Normal (%) [1]: 90% | Population Pyknosed Nuclei (%) [1]: 11% | Population Tubulin-Different-Phenotype (%) [1]: 32% | Total Cell Count [1]: 432 | Population Apoptotic (%) [2]: 43% | Population Healthy Nuclei (%) [2]: 79% | Population Hoechst High Intensity Objects (%) [2]: 10% | Population Mitochondria Different-Phenotype (%) [2]: 59% | Population Mitotic Cells (%) [2]: 56% | Population Normal (%) [2]: 89% | Population Pyknosed Nuclei (%) [2]: 12% | Population Tubulin-Different-Phenotype (%) [2]: 27% | Total Cell Count [2]: 337 | Population Apoptotic (%) [3]: 32% | Population Fragmented Nuclei (%) [3]: 9% | Population Healthy Nuclei (%) [3]: 76% | Population Hoechst High Intensity Objects (%) [3]: 7% | Population Membrane Permeable-Phenotype (%) [3]: 0% | Population Mitochondria Different-Phenotype (%) [3]: 61% | Population Mitotic Cells (%) [3]: 67% | Population Normal (%) [3]: 92% | Population Pyknosed Nuclei (%) [3]: 14% | Population Tubulin-Different-Phenotype (%) [3]: 42% | Total Cell Count [3]: 427 | Population Apoptotic (%) [4]: 51% | Population Fragmented Nuclei (%) [4]: 7% | Population Healthy Nuclei (%) [4]: 80% | Population Hoechst High Intensity Objects (%) [4]: 8% | Population Mitochondria Different-Phenotype (%) [4]: 55% | Population Mitotic Cells (%) [4]: 48% | Population Normal (%) [4]: 91% | Population Pyknosed Nuclei (%) [4]: 12% | Population Tubulin-Different-Phenotype (%) [4]: 18% | Total Cell Count [4]: 356 | Population Apoptotic (%) [5]: 27% | Population Fragmented Nuclei (%) [5]: 10% | Population Healthy Nuclei (%) [5]: 77% | Population Hoechst High Intensity Objects (%) [5]: 6% | Population Membrane Permeable-Phenotype (%) [5]: 0% | Population Mitochondria Different-Phenotype (%) [5]: 28% | Population Mitotic Cells (%) [5]: 72% | Population Normal (%) [5]: 93% | Population Pyknosed Nuclei (%) [5]: 12% | Population Tubulin-Different-Phenotype (%) [5]: 22% | Total Cell Count [5]: 595 | Population Apoptotic (%) [6]: 46% | Population Fragmented Nuclei (%) [6]: 9% | Population Healthy Nuclei (%) [6]: 82% | Population Hoechst High Intensity Objects (%) [6]: 7% | Population Mitochondria Different-Phenotype (%) [6]: 44% | Population Mitotic Cells (%) [6]: 53% | Population Normal (%) [6]: 92% | Population Pyknosed Nuclei (%) [6]: 7% | Population Tubulin-Different-Phenotype (%) [6]: 18% | Total Cell Count [6]: 447 | Population Apoptotic (%) [7]: 35% | Population Fragmented Nuclei (%) [7]: 7% | Population Healthy Nuclei (%) [7]: 78% | Population Hoechst High Intensity Objects (%) [7]: 4% | Population Membrane Permeable-Phenotype (%) [7]: 0% | Population Mitochondria Different-Phenotype (%) [7]: 44% | Population Mitotic Cells (%) [7]: 64% | Population Normal (%) [7]: 95% | Population Pyknosed Nuclei (%) [7]: 13% | Population Tubulin-Different-Phenotype (%) [7]: 27% | Total Cell Count [7]: 506 | Population Apoptotic (%) [8]: 61% | Population Fragmented Nuclei (%) [8]: 13% | Population Healthy Nuclei (%) [8]: 79% | Population Hoechst High Intensity Objects (%) [8]: 7% | Population Mitochondria Different-Phenotype (%) [8]: 39% | Population Mitotic Cells (%) [8]: 38% | Population Normal (%) [8]: 92% | Population Pyknosed Nuclei (%) [8]: 7% | Population Tubulin-Different-Phenotype (%) [8]: 11% | Total Cell Count [8]: 425 | Population Apoptotic (%) [9]: 18% | Population Fragmented Nuclei (%) [9]: 11% | Population Healthy Nuclei (%) [9]: 81% | Population Hoechst High Intensity Objects (%) [9]: 3% | Population Membrane Permeable-Phenotype (%) [9]: 0% | Population Mitochondria Different-Phenotype (%) [9]: 20% | Population Mitotic Cells (%) [9]: 81% | Population Normal (%) [9]: 96% | Population Pyknosed Nuclei (%) [9]: 6% | Population Tubulin-Different-Phenotype (%) [9]: 13% | Total Cell Count [9]: 946 | Population Apoptotic (%) [10]: 32% | Population Healthy Nuclei (%) [10]: 80% | Population Hoechst High Intensity Objects (%) [10]: 4% | Population Mitochondria Different-Phenotype (%) [10]: 22% | Population Mitotic Cells (%) [10]: 67% | Population Normal (%) [10]: 95% | Population Pyknosed Nuclei (%) [10]: 7% | Population Tubulin-Different-Phenotype (%) [10]: 12% | Total Cell Count [10]: 572 | Population Apoptotic (%) [11]: 30% | Population Fragmented Nuclei (%) [11]: 18% | Population Healthy Nuclei (%) [11]: 74% | Population Hoechst High Intensity Objects (%) [11]: 5% | Population Membrane Permeable-Phenotype (%) [11]: 0% | Population Mitochondria Different-Phenotype (%) [11]: 24% | Population Mitotic Cells (%) [11]: 69% | Population Normal (%) [11]: 94% | Population Pyknosed Nuclei (%) [11]: 6% | Population Tubulin-Different-Phenotype (%) [11]: 14% | Total Cell Count [11]: 753 | Population Apoptotic (%) [12]: 37% | Population Fragmented Nuclei (%) [12]: 14% | Population Healthy Nuclei (%) [12]: 79% | Population Hoechst High Intensity Objects (%) [12]: 2% | Population Mitochondria Different-Phenotype (%) [12]: 27% | Population Mitotic Cells (%) [12]: 62% | Population Normal (%) [12]: 97% | Population Pyknosed Nuclei (%) [12]: 5% | Population Tubulin-Different-Phenotype (%) [12]: 12% | Total Cell Count [12]: 616
